Experimental data gathered from unrelated publications.
Target: Dual specificity protein kinase CLK1 (CLK1, Homo sapiens, UniProt P49759)
Technique: competition with immobilised ligand

For `CS(=O)(=O)N1CCCC(NC(=O)[C@H](CCC2CCCCC2)NC(=O)c2ccc(CNc3ncnc4c3nnn4-c3ccccc3)cc2)C1` (some centres unmarked), the remaining binding was 87% (cell-free assay; 0.1 µM).
`O=C(NCCCN1CCOCC1)c1ccc(Nc2ncc(Cl)c(-c3ccc(Cl)s3)n2)cc1` has a remaining binding of 3.6% (binding; 1 µM).
For `Cc1cc(C)c(-n2ccn3nc(-c4cccnc4)cc23)cc1NC(=O)c1cc(C#N)cc(S(F)(F)(F)(F)F)c1`, the remaining binding was 96.2% (cell-free assay; 0.1 µM).
With `COc1cnc(Nc2cccc(S(N)(=O)=O)c2)nc1N1CCN(c2ccccc2)C(=O)C1` the remaining binding was 100% (binding; 1 µM).
`CN(CCCC(F)(F)F)c1nccc(-c2cnn3ncccc23)n1` has a remaining binding of 43% (binding; 1 µM).
`C=CC(=O)N1CCC(C(=O)NCC(=O)N2CCN(c3nc(-c4cnc(N)nc4C(F)F)nc(N4CCOCC4)n3)CC2)CC1` gave a remaining binding of 93% (binding; 1 µM).
The remaining binding of `C[C@H](c1ccnc(Nc2nc3ccc(-c4cc(N(C)C)ncn4)cc3[nH]2)c1)N1CCN(C(=O)CC(F)(F)F)CC1` is reported as 90% (cell-free assay; 0.1 µM).
The remaining binding of `O=C(NCCCN1CCOCC1)c1ccc(Nc2nccc(-c3cc4ccccc4s3)n2)cc1` is reported as 12% (binding; 1 µM).
The remaining binding of `COc1cnc(Nc2cccc(S(N)(=O)=O)c2)nc1N1CCN(c2ccccc2)CC1` is reported as 96% (binding; 1 µM).
With `C[C@@H](c1ccc(-n2cnc3c(N)ncnc32)cc1)N1CCc2nn(C)c(Cc3ccccc3)c2C1=O` the remaining binding was 67% (binding; 0.1 µM).
The remaining binding of `Cc1cnc(Nc2ccc(C(=O)N3CCC(N4CCCC4)CC3)cc2)nc1-c1cc2ccccc2s1` is reported as 8.3% (binding; 1 µM).
For `O=C(NCC1CCOCC1)c1n[nH]cc1NC(=O)c1c(F)cccc1F`, the remaining binding was 30% (binding; 1 µM).
`CN([C@@H]1CCc2c(CC(=O)O)c3cc(S(C)(=O)=O)ccc3n2C1)S(=O)(=O)c1ccc(F)cc1` gave a remaining binding of 100% (cell-free assay; 1 µM).
For `Nc1ncc2c(n1)-c1c([nH]c3ccc(C#CC4CC4)cc13)CCCC2`, the remaining binding was 100% (binding; 1 µM).
